Measurements pooled from the literature.
Protocols differ between the studies behind these lines.
Target: TRAF2 and NCK-interacting protein kinase (TNIK, Homo sapiens, UniProt Q9UKE5)

The remaining binding of CN([C@@H]1CCc2c(CC(=O)O)c3cc(S(C)(=O)=O)ccc3n2C1)S(=O)(=O)c1ccc(F)cc1 is reported as 100% (cell-free assay; competition with immobilised ligand; 1 µM).
For CNC(=O)[C@@H]1CC[C@@H](n2c(-c3ccc4cnccc4c3)nc3ccc(C(=O)NCc4cccc(C(N)=O)c4)cc32)C1, the remaining binding was 90% (binding; competition with immobilised ligand; 1 µM).
CN(C)c1nccc(-c2cnn3ncccc23)n1 has a remaining binding of 100% (binding; 1 µM).
O=C(c1ccc(Nc2ncc(Cl)c(-c3ccc(Cl)s3)n2)cc1)N1CCC(N2CCCC2)CC1 has a remaining binding of 43% (binding; competition with immobilised ligand; 1 µM).
The remaining binding of N[C@@H]1CCN(c2nccc(-c3cnn4ncccc34)n2)C1 is reported as 100% (binding; 1 µM).
For O=C(NCCCN1CCOCC1)c1ccc(Nc2nccc(-c3cc4ccccc4s3)n2)cc1, the remaining binding was 69% (binding; competition with immobilised ligand; 1 µM).
The remaining binding of CN(C)c1nccc(-c2cnc3ncccn23)n1 is reported as 84% (binding; 1 µM).
For C[C@@H](c1cccc(C#N)c1)n1cc(Cl)cc(C(N)=O)c1=N, the remaining binding was 56% (cell-free assay; competition with immobilised ligand; 1 µM).
For c1cncc(-c2cccc(Nc3nccc(NC4CCCCC4)n3)c2)c1, the remaining binding was 33% (binding; competition with immobilised ligand; 10 µM).
For COc1ccnn2ncc(-c3ccnc(N(C)C)n3)c12, the remaining binding was 63% (binding; 1 µM).
For CC(C)CC(=O)N1CCc2nc(-c3ccc(Br)cc3)nc(N(C)Cc3ccccc3)c2C1, the remaining binding was 100% (cell-free assay; competition with immobilised ligand; 0.1 µM).
COc1ncc2cc3ccccc3nc2c1C#N gave a remaining binding of 100% (cell-free assay; competition with immobilised ligand; 5 µM).
For CC(=O)Nc1c(C(C)=O)c(=O)n(C)c2nc(-c3ccc(Cl)cc3Cl)c(-c3ccc(Cl)cc3)cc12, the remaining binding was 100% (cell-free assay; competition with immobilised ligand; 1 µM).
For O=C(NCC1CCOCC1)c1n[nH]cc1NC(=O)c1c(F)cccc1F, the remaining binding was 84% (binding; competition with immobilised ligand; 1 µM).
FC(F)(F)Oc1cccc(-c2cnc3ccc(-c4ccncc4)nn23)c1 has a remaining binding of 29% (binding; competition with immobilised ligand; 5 µM).
CC1CCCN1c1nccc(-c2cnn3ncccc23)n1 (stereo not drawn) gave a remaining binding of 95% (binding; 1 µM).
For Cc1cnc(Nc2ccc(C(=O)N3CCC(N4CCCC4)CC3)cc2)nc1-c1cc2ccccc2s1, the remaining binding was 68% (binding; competition with immobilised ligand; 1 µM).
The remaining binding of CCC(=O)N[C@@H]1CC[C@H](C(=O)N(C)c2ccc(-c3nc4ccccc4o3)cc2)C1 is reported as 100% (cell-free assay; competition with immobilised ligand; 1 µM).
C[C@@H]1CCN(c2nccc(-c3cnn4ncccc34)n2)C1 gave a remaining binding of 90% (binding; 1 µM).
O=C(Nc1cccnn1)N1CCC(=Cc2cccc(Oc3ccc(C(F)(F)F)cn3)c2)CC1 has a remaining binding of 100% (cell-free assay; competition with immobilised ligand; 1 µM).
The remaining binding of CCN1CCN(Cc2ccc(C(=O)Nc3ccc(C)c(Oc4ccc5c(c4)CC(=O)N5)c3)cc2C(F)(F)F)CC1 is reported as 79% (binding; competition with immobilised ligand; 1 µM).
